Key:
[1] = molecular target: T1, Sterol O-acyltransferase 1 (Rattus norvegicus) (UniProt O70536); assay: Inhibition of ACAT expressed in rat liver microsomes at 50 ug/ml; details: Microsome
T1 sequence (whole entry): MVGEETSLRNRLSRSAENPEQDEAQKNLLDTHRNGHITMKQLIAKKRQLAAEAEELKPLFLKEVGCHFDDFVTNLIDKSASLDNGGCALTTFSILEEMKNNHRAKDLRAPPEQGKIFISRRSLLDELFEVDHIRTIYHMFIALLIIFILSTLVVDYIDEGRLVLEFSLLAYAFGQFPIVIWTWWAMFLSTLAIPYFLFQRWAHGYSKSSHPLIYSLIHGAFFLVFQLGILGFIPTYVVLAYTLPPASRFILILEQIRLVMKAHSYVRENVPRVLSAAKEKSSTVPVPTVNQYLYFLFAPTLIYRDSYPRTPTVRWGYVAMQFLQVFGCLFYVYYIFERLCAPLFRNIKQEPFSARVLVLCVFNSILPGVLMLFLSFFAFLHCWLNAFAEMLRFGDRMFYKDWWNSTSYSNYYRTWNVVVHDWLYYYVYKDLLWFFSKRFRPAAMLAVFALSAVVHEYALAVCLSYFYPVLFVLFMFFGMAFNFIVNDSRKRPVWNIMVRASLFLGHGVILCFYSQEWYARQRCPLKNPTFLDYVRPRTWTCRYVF
Outline: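 Rat liver microsomes were the enzyme source, assayed by a previously described method. Compounds were tested at 50 μg/mL, and the readout was % ACAT inhibition. Values are means of three experiments differing by less than 10%. GERI-BP001M served as reference.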

[2] = molecular target: T2, Sterol O-acyltransferase 1 (Rattus norvegicus, UniProt O70536); assay: Inhibition of ACAT expressed in rat liver microsomes; set-up: species or system Microsome
T2 sequence (O70536 whole entry): T1 sequence (whole entry)

[3] = molecular target: T3, Sterol O-acyltransferase 2 (Homo sapiens, UniProt O75908); assay: Inhibition of human ACAT2 expressed in Hi5 cells; set-up: species or system BTI-TN-5B1-4
T3 sequence (O75908 whole entry): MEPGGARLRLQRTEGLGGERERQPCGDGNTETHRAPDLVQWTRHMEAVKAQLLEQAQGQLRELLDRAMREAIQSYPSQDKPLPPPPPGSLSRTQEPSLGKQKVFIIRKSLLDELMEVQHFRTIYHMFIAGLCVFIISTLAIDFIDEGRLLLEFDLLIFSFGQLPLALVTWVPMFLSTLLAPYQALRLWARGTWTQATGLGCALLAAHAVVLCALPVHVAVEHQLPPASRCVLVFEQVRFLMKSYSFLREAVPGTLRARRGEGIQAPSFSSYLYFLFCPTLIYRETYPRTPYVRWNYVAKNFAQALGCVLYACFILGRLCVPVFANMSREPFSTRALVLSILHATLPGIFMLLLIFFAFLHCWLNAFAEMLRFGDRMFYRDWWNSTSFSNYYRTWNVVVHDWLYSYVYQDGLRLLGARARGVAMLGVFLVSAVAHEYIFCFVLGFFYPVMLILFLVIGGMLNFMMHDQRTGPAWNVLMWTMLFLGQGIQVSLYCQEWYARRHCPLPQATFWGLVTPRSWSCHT
Outline: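 Human ACAT-2 was expressed by baculovirus in Hi5 insect cells, and microsomal fractions of these cells were the enzyme source. Activity was measured by the Brecher and Chan method with slight modification.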

[4] = molecular target: T4, Sterol O-acyltransferase 1 (Homo sapiens, UniProt P35610); assay: Inhibition of human ACAT1 expressed in Hi5 cells; set-up: species or system BTI-TN-5B1-4
T4 sequence (P35610 whole entry): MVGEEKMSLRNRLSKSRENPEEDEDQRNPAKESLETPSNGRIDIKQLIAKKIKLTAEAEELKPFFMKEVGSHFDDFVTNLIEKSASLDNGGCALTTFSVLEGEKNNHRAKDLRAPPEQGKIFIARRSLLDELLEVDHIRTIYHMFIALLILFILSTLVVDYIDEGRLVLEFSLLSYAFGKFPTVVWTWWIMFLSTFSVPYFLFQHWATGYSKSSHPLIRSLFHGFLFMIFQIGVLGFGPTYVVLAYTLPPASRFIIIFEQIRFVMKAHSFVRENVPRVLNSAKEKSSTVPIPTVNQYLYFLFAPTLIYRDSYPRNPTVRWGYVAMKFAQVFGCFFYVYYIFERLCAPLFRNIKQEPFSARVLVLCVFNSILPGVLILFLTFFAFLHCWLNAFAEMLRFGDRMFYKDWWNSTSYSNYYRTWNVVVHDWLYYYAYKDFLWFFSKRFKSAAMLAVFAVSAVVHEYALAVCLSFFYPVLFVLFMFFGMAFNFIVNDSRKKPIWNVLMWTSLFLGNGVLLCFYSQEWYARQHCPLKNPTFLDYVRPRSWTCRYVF

Row | SMILES | inhibition [1] | IC50 [2] | IC50 [3] | IC50 [4]
1 | CCCCCCCN(CCCCCS(=O)(=O)c1ccc(-c2ccccc2)nn1)C(=O)Nc1ccc(F)cc1F | 43% |  |  | 
2 | CCCCCCCN(CCCCCSc1ccc(-c2ccccc2)nn1)C(=O)Nc1ccc(F)cc1F | 44% |  |  | 
3 | CCCCCCCN(CCCCC[S+]([O-])c1cc(-c2ccccc2)cnn1)C(=O)Nc1ccc(F)cc1F (centres undefined) | 62% |  |  | 
4 | CCCCCCCN(CCCCCNc1ccc(-c2ccccc2)nn1)C(=O)Nc1ccc(F)cc1F | 89% | 1.21 µM | 2.07 µM | 5.34 µM
5 | CCCCCCCN(CCCCCNc1cc(-c2ccccc2)cnn1)C(=O)Nc1ccc(F)cc1F | 46% | 36.4 µM | 101 µM | 
6 | CCCCCCCN(CCCCCSc1cc(-c2ccccc2)cnn1)C(=O)Nc1ccc(F)cc1F | 75% |  |  | 
7 | CCCCCCCN(CCCCC[S+]([O-])c1ccc(-c2ccccc2)nn1)C(=O)Nc1ccc(F)cc1F (centres undefined) | 55% |  |  | 
8 | CCCCCCCN(CCCCCS(=O)(=O)c1cc(-c2ccccc2)c(-c2ccccc2)nn1)C(=O)Nc1ccc(F)cc1F | 70% |  |  | 

Second part, the compound after the results:

Row | inhibition [1] | IC50 [2] | IC50 [3] | IC50 [4] | SMILES
9 | 87% | 2.32 µM | 1.74 µM |  | CCCCCCCN(CCCCCNc1cc(-c2ccccc2)c(-c2ccccc2)nn1)C(=O)Nc1ccc(F)cc1F
10 | 75% |  |  |  | CCCCCCCN(CCCCCSc1cc(-c2ccccc2)c(-c2ccccc2)nn1)C(=O)Nc1ccc(F)cc1F
11 | 67% |  |  |  | CCCCCCCN(CCCCCS(=O)(=O)c1cc(-c2ccccc2)cnn1)C(=O)Nc1ccc(F)cc1F
12 | 65% |  |  |  | CCCCCCCN(CCCCC[S+]([O-])c1cc(-c2ccccc2)c(-c2ccccc2)nn1)C(=O)Nc1ccc(F)cc1F (centres undefined)

Reference: ChEMBL document CHEMBL1141216, “Mono- or diphenylpyridazines connected to N-(2,4-difluorophenyl)-N'-heptylurea as acyl-CoA:cholesterol acyltransferase inhibitors” (J Med Chem, 2005)
